Measured values from ChEMBL document CHEMBL1153096, “Properly substituted 1,4-dioxane nucleus favours the selective M3 muscarinic receptor activation” (Bioorg Med Chem, 2009).

Assays:
[1] = Agonist activity at muscarinic M2 receptor in guinea pig atrium assessed as inhibition of electrically-stimulated muscle contraction; format: functional, Cavia porcellus, Cardiac atrium
[2] = Agonist activity at muscarinic M4 receptor in guinea pig lung assessed as inhibition of electrically-stimulated muscle contraction; format: functional, Cavia porcellus
[3] = target: Muscarinic acetylcholine receptor M3 (Cavia porcellus) (UniProt Q8VH26); assay: Agonist activity at muscarinic M3 receptor in guinea pig ileum assessed as inhibition of electrically-stimulated muscle contraction; format: functional, tissue-based
How it was run: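 Male guinea pig (250-350 g, fasted 24 h) ileal segments 2-3 cm, 1.0 g tension, 37 °C, Krebs-Henseleit with carbogen; 45 min equilibration, isometric contractions. Cumulative agonist concentration-response curves; pD2 by linear regression; intrinsic activity relative to bethanechol maximum; means ± SEM of four to six experiments.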

Chain of Muscarinic acetylcholine receptor M3 (Cavia porcellus) (Q8VH26 1-587): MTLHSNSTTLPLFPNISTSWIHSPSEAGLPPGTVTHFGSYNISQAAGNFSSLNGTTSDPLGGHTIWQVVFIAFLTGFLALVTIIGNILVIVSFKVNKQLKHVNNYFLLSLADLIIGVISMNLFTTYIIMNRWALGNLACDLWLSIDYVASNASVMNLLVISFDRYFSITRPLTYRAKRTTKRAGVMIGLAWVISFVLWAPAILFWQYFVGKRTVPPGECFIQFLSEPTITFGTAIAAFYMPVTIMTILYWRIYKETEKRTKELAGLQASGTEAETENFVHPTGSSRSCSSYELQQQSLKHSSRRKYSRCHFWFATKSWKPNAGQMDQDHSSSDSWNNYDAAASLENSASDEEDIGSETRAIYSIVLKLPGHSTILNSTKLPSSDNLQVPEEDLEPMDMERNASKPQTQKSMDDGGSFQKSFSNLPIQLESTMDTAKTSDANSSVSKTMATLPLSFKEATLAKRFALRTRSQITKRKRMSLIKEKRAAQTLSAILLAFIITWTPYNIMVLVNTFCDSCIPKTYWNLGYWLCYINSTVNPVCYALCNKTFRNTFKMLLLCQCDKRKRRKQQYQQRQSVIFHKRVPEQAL

pD2 [3]: 6.16
Compound: CC(C[N+](C)(C)C)OC(N)=O.[Cl-] (stereo not drawn) [BETHANECHOL CHLORIDE]
pD2 [1]: 5.88
pD2 [2]: 5.01
